Assay results: ChEMBL document CHEMBL3351523 (Bioorg Med Chem, 2014)

Columns and labels:
[1] = Cytotoxicity against mock-infected human MT4 cells after 96 hrs by MTT assay; assay type: cell-based
Outline: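 Exponentially growing MT-4 cells were seeded at 1 × 10^5 cells/mL in RPMI-1640 with 10% FBS and held at 37 °C, 5% CO2 with serial compound dilutions. Viability was read by MTT after 96 h. CC50 from linear regression against untreated controls.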

[2] = system: Human immunodeficiency virus 1; assay: Antiviral activity against HIV1 infected in human MT4 cells assessed as inhibition of virus-induced cytopathogenicity after 4 days by MTT assay; assay type: functional, organism-based; conditions: Human immunodeficiency virus 1, MT4, 96 h
Outline: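 MT-4 cells (1 × 10^4/well in RPMI) were infected acutely with HIV-1 IIIB, 100 CCID50 (m.o.i. 0.01), with serial dilutions from 100 µM, 1:5. After 4 days at 37 °C, protection from virus-induced cytopathogenicity was read by MTT. EC50 came from linear regression against untreated controls.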

[3] = Cytotoxicity against mock-infected MDBK cells after 48 to 96 hrs by MTT assay; assay type: cell-based, Bos taurus; conditions: cattle
Outline: (§1)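 Mock-infected MDBK (6 × 10^5 cells/mL; MEM-E, 10% horse serum, 1 mM pyruvate) or BHK (1 × 10^6 cells/mL; MEM-E, 10% FBS) cells were incubated at 37 °C, 5% CO2 with serial dilutions from 100 µM, 1:5. Viability by MTT after 48–96 h. CC50 from linear regression against untreated controls.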

[4] = system: Bovine viral diarrhea virus 1; assay: Antiviral activity against Bovine viral diarrhea virus infected in MDBK cells assessed as inhibition of virus-induced cytopathogenicity after 3 to 4 days by MTT assay; assay type: functional, organism-based; conditions: Bovine viral diarrhea virus isolates and strains
[5] = Cytotoxicity against mock-infected BHK21 cells after 48 to 96 hrs by MTT assay; assay type: functional; conditions: Mesocricetus auratus, BHK-21; outline: as §1
Yellow fever virus = assay: Antiviral activity against Yellow fever virus infected in BHK21 cells assessed as inhibition of virus-induced cytopathogenicity after 3 to 4 days by MTT assay; assay type: functional, organism-based; conditions: BHK-21
Reovirus sp. = assay: Antiviral activity against Reovirus type-1 infected in BHK21 cells assessed as inhibition of virus-induced cytopathogenicity after 3 to 4 days by MTT assay; assay type: functional, organism-based; conditions: BHK-21
[6] = Cytotoxicity against mock-infected african green monkey Vero 76 cells after 48 to 96 hrs by MTT assay; assay type: cell-based; conditions: chlorocebus sabaeus, mock-infected Vero 76 cells
Poliovirus 1 = assay: Antiviral activity against Poliovirus type 1 Sabin strain infected in african green monkey Vero 76 cells assessed as reduction in plaque number after 2 days by plaque reduction assay; assay type: functional, organism-based; conditions: Enterovirus C, 48 h
[7] = system: Vesicular stomatitis virus; assay: Antiviral activity against Vesicular stomatitis virus infected in african green monkey Vero 76 cells assessed as reduction in plaque number after 2 days by plaque reduction assay; assay type: functional, organism-based; conditions: 48 h
Human alphaherpesvirus 1 = assay: Antiviral activity against HSV1 infected in african green monkey Vero 76 cells assessed as reduction in plaque number after 3 days by plaque reduction assay; assay type: functional, organism-based; conditions: Human alphaherpesvirus 1, Vero, 72 h
Coxsackievirus B5 = assay: Antiviral activity against Coxsackievirus B5 infected in african green monkey Vero 76 cells assessed as reduction in plaque number after 3 days by plaque reduction assay; assay type: functional, organism-based; conditions: Enterovirus B, 72 h
[8] = system: Respiratory syncytial virus; assay: Antiviral activity against Respiratory syncytial virus infected in african green monkey Vero 76 cells assessed as reduction in plaque number after 5 days by plaque reduction assay; assay type: functional, organism-based; conditions: human respiratory syncytial virus, 120 h
Vaccinia virus = assay: Antiviral activity against Vaccinia Virus infected in african green monkey Vero 76 cells assessed as reduction in plaque number after 3 days by plaque reduction assay; assay type: functional, organism-based; conditions: Orthopoxvirus vaccinia, 72 h

| SMILES | CC50 at 96 h [1] | EC50 [2] | CC50 [3] | EC50 [4] | CC50 [5] | EC50 (Yellow fever virus) | EC50 (Reovirus sp.) | CC50 [6] | EC50 (Poliovirus 1) | EC50 [7] | EC50 (Human alphaherpesvirus 1) | EC50 (Coxsackievirus B5) | EC50 [8] | EC50 (Vaccinia virus) |
| --- | --- | --- | --- | --- | --- | --- | --- | --- | --- | --- | --- | --- | --- | --- |
| CC1(c2nc3cc(Cl)c(Cl)cc3[nH]2)CCC(CO)C(C)(C)O1 (configuration not stated) | 33 µM | > 100 µM | > 100 µM | 46 µM | > 100 µM | > 100 µM | > 100 µM | > 100 µM | 12 µM | > 100 µM | 60 µM | – | – | – |
| ClC1(Cl)C2CCOC21n1cnc2ccccc21 (configuration not stated) | 33 µM | > 100 µM | – | – | – | – | – | – | – | – | – | – | – | – |
| c1ccc2[nH]c(C3CCCCO3)nc2c1 (configuration not stated) | > 100 µM | > 100 µM | > 100 µM | > 100 µM | > 100 µM | > 100 µM | > 100 µM | > 100 µM | > 100 µM | > 100 µM | > 100 µM | – | – | – |
| c1ccc2c(c1)ncn2C1CCCCO1 (configuration not stated) | > 100 µM | > 100 µM | > 100 µM | > 100 µM | > 100 µM | > 100 µM | – | – | – | – | – | – | – | – |
| Clc1cc2ncn(C3CCCO3)c2cc1Cl (configuration not stated) | > 100 µM | > 100 µM | > 100 µM | > 100 µM | > 100 µM | > 100 µM | > 100 µM | – | – | – | – | – | – | – |
| CC1(c2nc3ccccc3[nH]2)CCC(C(N)=O)C(C)(C)O1 (configuration not stated) | > 100 µM | > 100 µM | > 100 µM | > 100 µM | > 100 µM | > 100 µM | > 100 µM | > 100 µM | > 100 µM | > 100 µM | > 100 µM | – | – | – |
| CC1(c2nc3ccccc3[nH]2)CCC(C#N)C(C)(C)O1 (configuration not stated) | > 100 µM | > 100 µM | > 100 µM | > 100 µM | > 100 µM | > 100 µM | > 100 µM | > 100 µM | > 100 µM | > 100 µM | > 100 µM | – | – | – |
| Clc1cc2nc(C3CCCO3)[nH]c2cc1Cl (configuration not stated) | – | – | > 100 µM | > 100 µM | > 100 µM | > 100 µM | – | – | – | – | – | – | – | – |
| Clc1cc2nc(C3CCCCO3)[nH]c2cc1Cl (configuration not stated) | 6 µM | > 100 µM | > 100 µM | > 100 µM | > 100 µM | > 100 µM | > 100 µM | > 100 µM | 60 µM | > 100 µM | > 100 µM | – | – | – |
| O=C1c2ccccc2-n2c(nc3cccnc32)CN1C[C@@H]1CCCN2CCCC[C@H]12 | 31 µM | > 100 µM | 91 µM | 17 µM | 37 µM | > 100 µM | – | > 90 µM | > 100 µM | > 100 µM | – | > 100 µM | > 100 µM | > 100 µM |
| CCN(CC)CCCn1c(-c2ccc(OC)cc2)nc2cc(C(F)(F)F)ccc21 | > 100 µM | > 100 µM | > 100 µM | > 100 µM | 76 µM | > 100 µM | > 100 µM | > 100 µM | > 100 µM | > 100 µM | > 100 µM | > 100 µM | > 100 µM | > 100 µM |
| COc1ccc(-c2nc3cc(Cl)ccc3n2[C@H]2CCCN3CCCC[C@H]23)cc1 | > 100 µM | > 100 µM | > 100 µM | 36 µM | > 100 µM | > 100 µM | > 100 µM | > 100 µM | > 100 µM | > 100 µM | > 100 µM | > 100 µM | > 100 µM | > 100 µM |
| COc1ccc(-c2nc3cc(Cl)ccc3n2[C@@H]2CCCN3CCCC[C@H]23)cc1 | > 100 µM | > 100 µM | > 100 µM | > 100 µM | > 100 µM | > 100 µM | > 100 µM | > 100 µM | > 100 µM | > 100 µM | > 100 µM | > 100 µM | > 100 µM | > 100 µM |
| FC(F)(F)c1ccc2c(c1)nc(-c1ccccc1)n2C[C@@H]1CCCN2CCCC[C@H]12 | 46 µM | > 100 µM | 35 µM | > 100 µM | 75 µM | > 100 µM | > 100 µM | 90 µM | > 100 µM | > 100 µM | > 100 µM | > 100 µM | > 100 µM | > 100 µM |
| Fc1cccc(F)c1-c1nc2cc(C(F)(F)F)ccc2n1C[C@@H]1CCCN2CCCC[C@H]12 | 57 µM | > 100 µM | 36 µM | > 100 µM | 18 µM | > 100 µM | > 100 µM | ≥ 100 µM | 60 µM | > 100 µM | > 100 µM | > 100 µM | > 100 µM | > 100 µM |
| COc1ccc(-c2nc3cc(C(F)(F)F)ccc3n2C[C@@H]2CCCN3CCCC[C@H]23)cc1 | 25 µM | > 100 µM | > 100 µM | > 100 µM | 65 µM | > 100 µM | 27 µM | 75 µM | > 100 µM | > 100 µM | > 100 µM | > 100 µM | > 100 µM | > 100 µM |
| CCCCn1c(-c2ccc(OC)cc2)nc2cc(C(F)(F)F)ccc21 | > 100 µM | > 100 µM | 22 µM | > 100 µM | 35 µM | > 100 µM | > 100 µM | 80 µM | 25 µM | > 100 µM | > 100 µM | > 100 µM | > 100 µM | > 100 µM |
| COCCn1c(-c2ccc(OC)cc2)nc2cc(C(F)(F)F)ccc21 | 80 µM | > 100 µM | > 100 µM | > 100 µM | > 100 µM | > 100 µM | > 100 µM | > 100 µM | > 100 µM | > 100 µM | > 100 µM | > 100 µM | > 100 µM | > 100 µM |
| CC(CC(=O)O)n1c(-c2ccccc2)nc2ccccc21 (configuration not stated) | > 100 µM | > 100 µM | > 100 µM | > 100 µM | > 100 µM | > 100 µM | > 100 µM | > 100 µM | > 100 µM | > 100 µM | > 100 µM | > 100 µM | > 100 µM | > 100 µM |
| FC(F)(F)c1ccc2[nH]c(C3CCCCO3)nc2c1 (configuration not stated) | 97 µM | > 100 µM | > 100 µM | > 100 µM | > 100 µM | > 100 µM | > 100 µM | > 100 µM | > 100 µM | > 100 µM | > 100 µM | – | – | – |
| Clc1ccc2[nH]c(C3CCCCO3)nc2c1 (configuration not stated) | > 100 µM | > 100 µM | > 100 µM | > 100 µM | > 100 µM | > 100 µM | > 100 µM | > 100 µM | 20 µM | > 100 µM | > 100 µM | – | – | – |
| COc1ccc(-c2nc3cc(C(F)(F)F)ccc3n2CCN(C)C)cc1 | > 100 µM | > 100 µM | > 100 µM | > 100 µM | > 100 µM | > 100 µM | > 100 µM | > 100 µM | > 100 µM | > 100 µM | > 100 µM | > 100 µM | > 100 µM | > 100 µM |
| Nc1nc2c(ncn2COCCO)c(=O)[nH]1 [ACYCLOVIR] | > 100 µM | – | > 100 µM | > 100 µM | > 100 µM | > 100 µM | > 100 µM | > 100 µM | > 100 µM | > 100 µM | 1.2 µM | > 100 µM | > 100 µM | > 100 µM |
| O=C1Nc2ccc(Cl)cc2[C@@](C#CC2CC2)(C(F)(F)F)O1 [EFAVIRENZ] | 38 µM | – | – | – | – | – | – | – | – | – | – | – | – | – |
